Test results from ChEMBL document CHEMBL3102846 (Eur J Med Chem, 2014).
Calls of active or inactive are those of the source. No cut-off for these calls is given here.

Key:
[1] = Inhibition of Wnt3A/beta-catenin signaling in HEK293 cells at 1 uM after 24 hrs by firefly/renilla dual luciferase reporter gene assay relative to vehicle-treated control; format: cell-based; design: scale not given: the % may be the effect or the level left; settings: Homo sapiens
Outline: (§1)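 HEK293T cells were co-transfected with TOPglow (or FOPglow) plus pCMV Renilla. At 20 h they were reseeded at 18×10^3/well and treated for 24 h with Wnt-3A conditioned medium (from L-Wnt-3A cells) plus analogs (0.01–20 µM; DMSO ≤0.1%). Firefly/Renilla dual-luciferase ratios were expressed as % of DMSO under Wnt-3A. EC50 was taken from sigmoidal concentration–response fits; three independent experiments.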

[2] = Inhibition of Wnt3A/beta-catenin signaling in HEK293 cells at 10 uM after 24 hrs by firefly/renilla dual luciferase reporter gene assay relative to vehicle-treated control; format: cell-based; design: scale not given: the % may be the effect or the level left; settings: Homo sapiens; outline: as §1
[3] = Inhibition of Wnt3A/beta-catenin signaling in HEK293 cells at 5 uM after 24 hrs by firefly/renilla dual luciferase reporter gene assay relative to vehicle-treated control; format: cell-based; design: scale not given: the % may be the effect or the level left; settings: Homo sapiens; outline: as §1
[4] = Inhibition of Wnt3A/beta-catenin signaling in HEK293 cells at 20 uM after 24 hrs by firefly/renilla dual luciferase reporter gene assay relative to vehicle-treated control; format: cell-based; design: scale not given: the % may be the effect or the level left; settings: Homo sapiens; outline: as §1
HEK293T (human) = experiment: Cytotoxicity against human HEK293T cells at dual luciferase reporter gene assay EC50 after 24 hrs by MTS assay
[5] = Inhibition of Wnt3A/beta-catenin signaling-mediated Tcf4 transcriptional activity in human HEK293T cells at dual luciferase reporter gene assay EC50 after 24 hrs by FOPglow reporter gene assay; design: scale not given: the % may be the effect or the level left
[6] = Inhibition of Wnt3A/beta-catenin signaling in HEK293 cells after 24 hrs by firefly/renilla dual luciferase reporter gene assay relative to curcumin; format: cell-based; settings: Homo sapiens
Outline: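 EC50s came from the HEK293T TOPglow/Renilla dual-luciferase assay with Wnt-3A conditioned medium and 24 h compound exposure (0.01–20 µM), using sigmoidal fits; three independent experiments.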

[7] = Inhibition of Wnt3A/beta-catenin signaling in HEK293 cells after 24 hrs by firefly/renilla dual luciferase reporter gene assay; format: cell-based; settings: Homo sapiens, HEK293, 24 h; outline: as §1
[8] = Inhibition of Wnt3A/beta-catenin signaling in human U2OS cells assessed as effect on cytoplasmic beta-catenin level at 5 uM after 24 hrs by Western blot analysis; format: cell-based
Outline: (§2)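 U2OS cells were pretreated with analogs for 24 h, and cytoplasmic and nuclear fractions were prepared for β-catenin immunoblotting. α-Tubulin (cytoplasmic) and lamin A/C (nuclear) were loading references. Bands were quantified by densitometry and expressed as % of DMSO-treated cells, with at least triplicate experiments.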

[9] = Inhibition of Wnt3A/beta-catenin signaling in human U2OS cells assessed as reduction in nuclear beta-catenin accumulation at 5 uM after 24 hrs by Western blot analysis; format: cell-based; outline: as §2
[10] = Inhibition of Wnt3A/beta-catenin signaling-mediated Tcf4 transcriptional activity in human U2OS cells at 1 uM after 24 hrs by FOPglow reporter gene assay; format: cell-based
Outline: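 U2OS cells (1.0×10^5/well, 90–95% confluent) were co-transfected with TOPglow or FOPglow (0.3 µg) plus pCMV Renilla. At 20 h they were treated for 24 h with Wnt-3A conditioned medium and analogs. Firefly luciferase was normalized to Renilla and expressed as % of DMSO-treated samples; mean ± S.E.M of three independent experiments.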

| SMILES | activity [1] | activity [2] | activity [3] | activity [4] | Activity (HEK293T (human)) | activity [5] | fold change (FC) [6] | EC50 [7] | inhibition [8] | inhibition [9] | inhibition [10] |
| --- | --- | --- | --- | --- | --- | --- | --- | --- | --- | --- | --- |
| O=C1/C(=C/c2ccc(F)cc2)CC/C1=C\c1ccc(F)cc1 | 120% | 105% | 112% | 108% |  |  |  |  |  |  |  |
| O=C(/C=C(O)/C=C/c1ccccc1)/C=C/c1ccccc1 | 109% | 107% | 104% | 97.2% |  |  |  |  |  |  |  |
| COc1ccc(/C=C/C(=O)/C=C/c2ccc(OC)c(OC)c2)cc1OC | 107% | 109% | 108% | 103% |  |  |  |  |  |  |  |
| COc1cccc(/C=C/C(=O)c2cccc(OC)c2)c1 | 107% | 111% | 108% | 72.9% |  |  |  |  |  |  |  |
| O=C1/C(=C/c2ccccc2F)CCC/C1=C\c1ccccc1F | 57.7% | 14.5% | 21.9% | 20.9% | 87% | 93% | 22.8 | 0.9 µM |  |  |  |
| COc1ccc(/C=C2\CC/C(=C\c3ccc(OC)c(O)c3)C2=O)cc1O | 52.6% | 39.5% | 45% | 39.2% | 86.9% | 110% | 40.4 | 0.5 µM | inactive | inactive | 25.7% |
| O=C1/C(=C/c2ccccc2)CCC/C1=C\c1ccccc1 [2,6-DIBENZYLIDENECYCLOHEXANONE] | 85.8% | 40.6% | 49.6% | 39% | 100% | 90.7% | 10.1 | 2 µM |  |  |  |
| COc1cccc(/C=C2\CCC/C(=C\c3cccc(OC)c3)C2=O)c1 | 93.3% | 72.7% | 60.7% | 81.5% |  |  |  |  |  |  |  |
| COc1cccc(/C=C/C(=O)/C=C(O)/C=C/c2cccc(OC)c2)c1 | 97.7% | 108% | 107% | 101% |  |  |  |  |  |  |  |
| COc1cc(/C=C2\CC/C(=C\c3ccc(O)c(OC)c3)C2=O)ccc1O | 91.6% | 37.5% | 54.1% | 13.3% |  | 90.8% | 3.5 | 5.9 µM |  |  |  |
| COc1ccc(/C=C/C(=O)c2ccc(OC)c(OC)c2)cc1OC | 95% | 60.3% | 86.6% | 41.6% |  |  |  |  |  |  |  |
| COc1ccc(/C=C2\CC/C(=C\c3ccc(OC)c(OC)c3)C2=O)cc1OC | 88.9% | 55.5% | 65.9% | 39.2% |  | 85.2% | 1.2 | 17.1 µM |  |  |  |
| COc1cc(/C=C2\CCC/C(=C\c3ccc(O)c(OC)c3)C2=O)ccc1O [CYCLOVALONE] | 86.1% | 21.3% | 28.9% |  |  | 87.6% | 7.9 | 2.6 µM |  |  |  |
| O=C(/C=C/c1ccc(O)cc1)CC(=O)/C=C/c1ccc(O)cc1 | 100% | 72.5% | 77.7% | 69.1% |  |  |  |  |  |  |  |
| COc1cccc(/C=C2\CC/C(=C\c3cccc(OC)c3)C2=O)c1 | 92.3% | 72% | 72.7% | 61.3% |  |  |  |  |  |  |  |
| COc1ccc(/C=C/C(=O)/C=C(O)/C=C/c2ccc(OC)c(O)c2)cc1O | 99.7% | 105% | 110% | 113% |  |  |  |  |  |  |  |
| O=C1/C(=C/c2cccc(F)c2)CCC/C1=C\c1cccc(F)c1 | 96.1% | 105% | 119% | 104% |  |  |  |  |  |  |  |
| O=C(/C=C/c1ccc(O)cc1)c1ccc(O)cc1 | 92.7% | 70.9% | 89.6% | 68.3% |  |  |  |  |  |  |  |

| SMILES | activity [1] | activity [2] | activity [3] | activity [4] | Activity (HEK293T (human)) | activity [5] | fold change (FC) [6] | EC50 [7] | inhibition [8] | inhibition [9] | inhibition [10] |
| --- | --- | --- | --- | --- | --- | --- | --- | --- | --- | --- | --- |
| O=C(/C=C/c1ccc(F)c(F)c1)c1ccc(F)c(F)c1 | 117% | 90.2% | 112% | 59.1% |  |  |  |  |  |  |  |
| O=C(/C=C(O)/C=C/c1ccc(F)c(F)c1)/C=C/c1ccc(F)c(F)c1 | 83.3% | 89.2% | 92.2% | 93.1% |  |  |  |  |  |  |  |
| COc1ccc(/C=C/C(=O)/C=C(O)/C=C/c2ccc(OC)c(OC)c2)cc1OC | 102% | 46.5% | 70% |  | 41.6% | 118% | 2.5 | 8.3 µM |  |  |  |
| O=C1/C(=C/c2ccccc2)CC/C1=C\c1ccccc1 | 82.7% | 25.3% | 41.5% | 18.4% | 83.5% | 82.9% | 6.7 | 3.1 µM |  |  |  |
| COc1ccc(/C=C/C(=O)c2ccc(OC)c(O)c2)cc1O | 95.7% | 42% | 53.9% | 25.7% | 87.2% | 131% | 5.3 | 3.9 µM |  |  |  |
| O=C(/C=C/c1ccc(F)c(F)c1)/C=C/c1ccc(F)c(F)c1 | 103% | 110% | 100% | 111% |  |  |  |  |  |  |  |
| O=C1/C(=C/c2ccc(O)cc2)CCC/C1=C\c1ccc(O)cc1 | 51.9% | 26.3% | 26.9% | 16.7% |  | 85.1% | 25.8 | 0.8 µM | inactive | inactive | 25.7% |
| O=C1/C(=C/c2cccc(F)c2)CC/C1=C\c1cccc(F)c1 | 124% | 109% | 119% | 103% |  |  |  |  |  |  |  |
| O=C1/C(=C/c2ccc(F)c(F)c2)CC/C1=C\c1ccc(F)c(F)c1 | 71% | 60.2% | 73.1% | 59.5% |  |  |  |  |  |  |  |
| O=C1/C(=C/c2ccccc2F)CC/C1=C\c1ccccc1F | 80% | 85.3% | 75.7% | 72.8% |  |  |  |  |  |  |  |
| O=C(/C=C/c1ccccc1)/C=C/c1ccccc1 | 93% | 79.7% | 82.7% | 77.9% |  |  |  |  |  |  |  |
| COc1cccc(/C=C/C(=O)/C=C/c2cccc(OC)c2)c1 | 100% | 103% | 114% | 103% |  |  |  |  |  |  |  |
| O=C1/C(=C/c2ccc(F)cc2)CCC/C1=C\c1ccc(F)cc1 | 70.3% | 61.6% | 65.2% | 60.2% |  |  |  |  |  |  |  |
| COc1cc(/C=C/C(=O)c2ccc(O)c(OC)c2)ccc1O | 112% | 86.9% | 115% | 69.6% |  |  |  |  |  |  |  |
| O=C(/C=C/c1ccccc1)c1ccccc1 [CHALCONE] | 102% | 69% | 90.6% | 18.9% |  | 112% | 1.9 | 11 µM |  |  |  |
| COc1ccc(/C=C2\CCC/C(=C\c3ccc(OC)c(OC)c3)C2=O)cc1OC | 97.7% | 62.8% | 64.3% | 40.8% | 62.1% | 104% | 1.3 | 15.9 µM |  |  |  |
| O=C1/C(=C/c2ccc(F)c(F)c2)CCC/C1=C\c1ccc(F)c(F)c1 | 94.5% | 118% | 126% | 114% |  |  |  |  |  |  |  |
| COc1cc(/C=C/C(=O)/C=C/c2ccc(O)c(OC)c2)ccc1O | 118% | 110% | 111% | 90.4% |  |  |  |  |  |  |  |
